Screening results (PubChem)
An excerpt weighted towards active compounds, which were near 0.99% of everything screened.
DDE Tn6 FP inh: DD(E)-Tn6 binding inhibition, primary FP screen; Fibrin DD(E) TRITC-Tn6 fluorescence polarization displacement; inhibition, % at 8.3 µM; hit rate 0.21% among 370,000;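 active = inhibition above a per-campaign cutoff: mean of compounds within control limits plus 3 SD, cut at about 15% in these data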;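 also: 0% = median of all compound wells on the plate and 100% = blocking peptide control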
Insulin prom up: MIN6 insulin promoter up-regulation. z-score at 5 µM. hit rate 0.3% among 190,000. AID 1625. MIN6 insulin promoter-GFP reporter, high-content imaging; hits give high values;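 active = z-score above 3 at 5 µM with at least 500 cells counted in the well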
ABCB1 block: blocks JC-1 efflux by human ABCB1 transporter. CCRF-Adr cells, flow cytometry. inhibition, % at 6.6 µM. hit rate 0.067% among 190,000. P08183; in the data active = inhibition above about 40%;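 also: 0% = vehicle and 100% = reference inhibitor; higher value means more JC-1 retained so stronger ABCB1 efflux block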
Tn7 DDE FP: disrupts Tn7 cyclic peptide binding to fibrin D-Dimer-E complex; P02675; FP displacement of FITC-Tn7 peptide from fibrin DD(E); 0% = median of compound wells per plate; inhibition, % at 8.3 µM; hit rate 0.13% among 370,000; AID 720508;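 active = inhibition above the mean of compounds falling within the control limits plus 3 SD of them, cut at about 14% in these data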;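 also: 0% = plate median of compound wells and 100% = 10 µM Aha-Tn7 peptide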
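Also added: labelled Tn7 tracer, 0.1 µM; Assay system: human fibrin DD(E) protein; Amount: 2 µM fibrin DD(E); Schedule: 10 min compound pre-incubation, 3 h probe incubation at room temperature; Repeats: one replicate per compound; Read-out basis: percent inhibition; Measured by: fluorescence polarization of the labelled Tn7 tracer.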
GRK2 inh: blocks RNA aptamer binding to human GRK2; bead flow cytometry, FAM-aptamer displacement from GRK2; hit rate 0.59% among 330,000; inhibition of aptamer binding, % at 10 µM; AID 488847; P25098;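 active = inhibition of aptamer binding above 40%, roughly 3 SD of noise, on plates passing a quality check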;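 also: median bead fluorescence of bound FAM aptamer so fluorescent compounds give negative values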
ABCG2 inh: human ABCG2 inhibition, ABCB1 as counter-screen | Q9UNQ0 | AID 1325 | IgMXP3 cells, JC-1 efflux, flow cytometry | hit rate 0.1% among 190,000 | inhibition, % at 6.6 µM;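 active = inhibition above 80%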;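 also: 0% = DMSO and 100% = nicardipine control wells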
Target sequence (Q9UNQ0 whole entry, looked up): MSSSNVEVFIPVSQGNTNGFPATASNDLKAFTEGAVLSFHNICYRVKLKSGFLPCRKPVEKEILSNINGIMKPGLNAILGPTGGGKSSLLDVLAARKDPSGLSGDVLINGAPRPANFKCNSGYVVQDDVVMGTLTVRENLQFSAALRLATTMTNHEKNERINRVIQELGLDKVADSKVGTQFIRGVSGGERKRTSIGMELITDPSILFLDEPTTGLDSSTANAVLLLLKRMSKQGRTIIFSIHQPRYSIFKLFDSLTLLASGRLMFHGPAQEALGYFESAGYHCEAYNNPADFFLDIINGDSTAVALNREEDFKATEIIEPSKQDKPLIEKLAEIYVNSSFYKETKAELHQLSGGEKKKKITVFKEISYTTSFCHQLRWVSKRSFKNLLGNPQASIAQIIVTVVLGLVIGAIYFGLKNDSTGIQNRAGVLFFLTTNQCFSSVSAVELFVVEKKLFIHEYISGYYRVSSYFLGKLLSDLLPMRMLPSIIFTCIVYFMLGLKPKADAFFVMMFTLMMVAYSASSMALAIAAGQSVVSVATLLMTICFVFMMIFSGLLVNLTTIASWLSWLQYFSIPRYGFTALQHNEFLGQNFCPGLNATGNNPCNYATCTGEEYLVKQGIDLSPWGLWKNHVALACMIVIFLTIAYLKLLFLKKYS
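Test system: IgMXP3 cells (ABCG2) mixed with DDAO far-red-labelled CCRF-Adr cells (ABCB1). Reagent: JC-1 transporter substrate. Compound dosing: single test compound dose, 6.6 µM final. Times: 10 min compound exposure, 25 °C. Detection: flow cytometry of retained JC-1 fluorescence. Read-out basis: efflux inhibition in percent versus controls. Controls: nicardipine and DMSO wells.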
Active calls of the source: *; ? = inconclusive; / = not tested or not shown; + = active, no number.

SMILES	DDE Tn6 FP inh	Insulin prom up	ABCB1 block	Tn7 DDE FP	GRK2 inh	ABCG2 inh
Cc1ccccc1N1CCN(CCCCN2C(=O)C3CCCN3C2=O)CC1 (centres undefined)	10	0.45	2	-8	0	1
COc1ccccc1C=NNC(=O)CSc1nc2ccccc2n1Cc1ccc(Cl)cc1	0	/	/	5	/	/
CCOP(=O)(CC(C(C)=O)C(O)c1ccccc1)OCC (centres undefined)	0	0.57	0	14*	/	2
C#CCOCCOCCOCCNc1nc(N2CCN(C(=O)[C@H](CCCCN)n3cc([C@@H](N)C(C)CC)nn3)CC2)nc(N2CCN(C(=O)[C@H](CCCCN)n3cc([C@@H](N)C(C)CC)nn3)CC2)n1 (some centres undefined)	-5	/	/	-1	/	/
CC(C)Cc1nc2oc3c(N4CCN(CCO)CC4)ncnc3c2c2c1CCCC2	8	-1.1	16	5	45*	30
COc1cccc(C(C)(O)c2nc(-c3ccc4c(c3)OCO4)cs2)c1 (centres undefined)	-8	/	/	-5	/	/
CC1(C)CC(=O)C2=C(C1)N(Cc1ccco1)C(=O)NC2(C(F)(F)F)C(F)(F)F	0	0.18	0	-4	0	2
Cc1ccc(C2=CCN(C)C(=O)N2c2ccccc2)cc1	2	/	/	5	/	/
O=C(COc1ccc2ccccc2c1Br)N1CCCCC1	/	/	/	/	87*	/
Cc1c(O)ccc2c3c(c(=O)oc12)CCCC3	-8	0.32	0	-3	3	1
COc1cc(N2CCCC2)c(OC)cc1/C=c1/sc2nc3ccccc3n2c1=O	/	17*	36	/	/	63
Cc1ccc(-c2cc(C(=O)NN=Cc3c4ccccc4cc4ccccc34)[nH]n2)cc1C	-5	/	/	3	/	/
COC/C=C/C1=CC2=CC(=O)C(C)(O)C(=O)C2=CO1 (centres undefined)	/	/	/	/	87*	/
CCCc1cc(=O)[nH]c(SCC(=O)NCCCC(=O)OCC)n1	3	3.1*	0	6	0	8
COc1ccc(NC(=O)NS(=O)(=O)c2ccc(C)cc2)cn1	11	/	/	48*	0	/
CCN1C(=O)C2(Nc3ccccc3-c3nc4ccccc4n32)c2cc(OC)ccc21 (centres undefined)	7	-0.28	53*	5	0	16
CCOC(=O)C1=C(C)N(CCCC(=O)O)C(=O)NC1c1cccs1 (centres undefined)	-3	/	/	0	0	/
Cc1ccc(-c2nc(NC(=O)CSc3cc(C)c4ccccc4n3)ns2)cc1	-1	1.8	1	-2	2	10
COc1ccc(NC(=O)CNC(=O)c2nn(-c3ccc(OC)cc3OC)c(=O)c3ccccc23)c(OC)c1	0	/	/	6	0	/
N#CCCN(CCC#N)C(=O)C1c2ccccc2Oc2ccccc21	59*	/	/	10	0	/
O=C(/C=C(\Nc1ccccc1)c1ccccc1)c1ccccc1	-2	/	/	-3	/	/
CC(=O)NC(c1ccc(Cl)cc1)c1c(O)ccc2ccc(O)cc12 (centres undefined)	6	11*	1	4	0	8
O=C(O)c1cc(O)c2c(c1)C(=O)c1cccc(O)c1C2=O	30*	/	-1	3	4	-1
CCCCCCc1cc2cc(-c3nnc(-c4cc(OC)c(OC)c(OC)c4)o3)c(=O)oc2cc1O	/	10*	15	/	0	40
COc1nc(OC)nc(N2CCC(C(=O)NCc3cccs3)CC2)n1	-2	3.5*	1	0	1	12
SMILES	DDE Tn6 FP inh	Insulin prom up	ABCB1 block	Tn7 DDE FP	GRK2 inh	ABCG2 inh
CSc1nsc(/C=C/Nc2ccc(F)cc2F)c1C#N	/	0.24	2	/	98*	22
Cc1cc(C)n2c(SCCC(C)C)nnc2n1	0	0.01	0	15*	3	3
CC(C)CN1C(=O)/C(=C/c2c(N3CCc4ccccc4C3)nc3ccccn3c2=O)SC1=S	/	17*	/	/	/	/
CCCN1C(=O)/C(=C/c2c(NCCCOCC)nc3c(C)cccn3c2=O)SC1=S	2	5.7*	68*	7	/	63
CCN1CCN(c2nc3ccccn3c(=O)c2C=O)CC1	3	/	/	6	6	/
O=c1c2ccccc2c(C=Nc2ccccc2O)c(O)n1-c1nccs1	-6	4.3*	/	-5	3	/
O=C(O)c1ccc(/C=C/c2ccc3cccc(O)c3n2)cc1	-12	0.34	0	0	/	2
CN(C)c1ccc(/C=N/NC(=O)CN(c2ccccc2Cl)S(C)(=O)=O)cc1Br	-2	3.6*	0	-9	0	2
Cc1nc(NC(=O)COC(=O)CCS(=O)(=O)c2ccccc2Cl)c(Cl)cc1Cl	-1	4.2*	1	5	0	1
CCN1/C(=C\c2ccc3cc(C)ccc3[n+]2CC)Sc2cc(C)c(C)cc21	-10	?	5	-23	/	36
CC[C@]12c3[nH]c4ccc(OC)cc4c3CCN1C(=O)C(CC(=O)NCC13CC4CC(CC(C4)C1)C3)C[C@@H]2C(=O)N1CCN(C(=O)c2ccco2)CC1 (some centres undefined)	/	/	/	/	43*	/
Cc1ccc(C(=O)Cn2c(C)cc(C)c(C#N)c2=O)cc1	-9	0.61	1	-2	0	3
CC(C)(C)C(=O)O[C@@H]1CCC[C@@]2(C(=O)N(Cc3ccccc3)c3ccccc32)[C@H]1NC(=O)CCc1ccccc1	-3	/	/	6	/	/
COC(=O)c1cc(=O)nc(NN=Cc2ccco2)s1	7	/	/	2	/	/
COc1cccc(C(=O)Nc2ccccc2C(=O)N2CCCC2)c1	7	3.3*	0	-1	1	1
CCCCn1c(O)c(/C=C/C=C/C=Nc2ccccc2)sc1=S	4	4.7*	-1	-1	1	-12
Cc1cc(/C=C(\C#N)C(=O)O)c(C)n1CCC(C)C	1	0.15	/	-5	5	/
O=C(O)c1cc(-c2ccncc2)nc2ccc(F)cc12	/	3*	1	/	/	29
O=C1CSc2ccc(C(=O)Nc3cccc(S(=O)(=O)Nc4ccc(Br)cc4)c3)cc2N1	+	-2.4	-1	-4	0	-6
CCn1c(=O)[nH]n(C/C(C)=C\c2c[n+](Cc3ccc4c(c3)OCO4)c(N)[nH]2)c1=O	2	/	/	2	/	/
CN(C(=O)c1ccccc1C(=O)OCC(=O)c1ccc(F)cc1)c1ccccc1	-3	/	/	0	0	/
Cc1cccc2cc3c(N)c(C(=O)N4CCc5ccccc54)sc3nc12	-4	4.4*	13	-9	1	12
